Laboratory results reported in ChEMBL document CHEMBL1141800, “Xenia diterpenoids from the formosan soft coral Xenia blumi” (2005).
Converted amounts (≈) assume the structure as drawn.

Key:
[1] = test system: HT-29; assay: Cytotoxicity against human HT-29 cells; format: functional; conditions: read-out: ED50 (the source's name)
Procedure, shortened: (§1)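 In vitro cytotoxicity assay against cultured HT-29 (human colon adenocarcinoma) and P-388 (mouse lymphocytic leukemia) cells; P-388 line was supplied by an outside academic lab. Potency is reported as ED50 in μg/mL.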

[2] = test system: P388; assay: Cytotoxicity against mouse P388 cells; format: functional; conditions: read-out: ED50 (the source's name); procedure, shortened: as §1

SMILES	EC50 [1] [µg/mL]	EC50 [2] [µg/mL]
COC(=O)[C@@H]1[C@@H](/C(=C\C=C\C(C)(C)O)COC(C)=O)CC[C@@]2(C)C[C@]1(O)CC[C@H]2O	> 20	> 20
C=C1CC[C@@H]2O[C@@]2(C)CC[C@@H]2/C(=C\C=C\C(C)(C)O)C(=O)OC[C@@H]12	8.6 (≈ 25.9 µM)	6.9 (≈ 20.8 µM)
C=C1CC[C@@](C)(C=O)CC[C@@H]2/C(=C\C=C\C(C)(C)O)COC(=O)[C@@H]12	4.6 (≈ 13.8 µM)	3.3 (≈ 9.93 µM)
C=C1CC/C=C(\C)CC[C@@H]2/C(=C/C=C/C(C)(C)O)C(=O)OC[C@@H]12	8.7 (≈ 27.5 µM)	> 20
C=C1CC(=O)/C=C(/C)CC[C@@H]2/C(=C/C=C/C(C)(C)O)C(=O)OC[C@@H]12	0.5 (≈ 1.51 µM)	0.2 (≈ 0.605 µM)
C=C1CC[C@@H]2O[C@@]2(C)CC[C@@H]2C([C@@H](OC(C)=O)[C@H](C=C(C)C)OC(C)=O)=CO[C@H](OC(C)=O)[C@@H]12	> 20	> 20
C=C1CC[C@@H]2O[C@@]2(C)CC[C@@H]2/C(=C/C=C/C(C)(C)O)C(=O)OC[C@@H]12	5.6 (≈ 16.8 µM)	4.7 (≈ 14.1 µM)
C=C1CC[C@H](O)C(=C)CC[C@@H]2/C(=C\C=C\C(C)(C)O)COC(=O)[C@@H]12	4.9 (≈ 14.7 µM)	3.7 (≈ 11.1 µM)
